Reference: ChEMBL document CHEMBL1141674, “Effects of 3-(4'-geranyloxy-3'-methoxyphenyl)-2-trans propenoic acid and its ester derivatives on biofilm formation by two oral pathogens, Porphyromonas gingivalis and Streptococcus mutans” (2008)
In brackets after ≈: the same amount, converted by molar mass. Activity calls are given as the source filed them. The calls are words filed in the database; no cut-off is given here.

What was measured:
Porphyromonas gingivalis [1] = test: Antimicrobial activity against Porphyromonas gingivalis ATCC 33277 assessed as bacterial growth at 125 ug/ml after 48 hrs by absorbance at 660 nm relative to control
Porphyromonas gingivalis [2] = test: Antimicrobial activity against Porphyromonas gingivalis ATCC 33277 assessed as bacterial growth at 31.2 ug/ml after 4 hrs by XTT assay relative to control; assay type: functional; conditions: in the assay text read “after 48 hrs by absorbance at 660 nm” for “after 4 hrs by XTT assay”
Porphyromonas gingivalis [3] = test: Antimicrobial activity against Porphyromonas gingivalis ATCC 33277 assessed as bacterial growth at 7.8 ug/ml after 4 hrs by XTT assay relative to control; assay type: functional
Method in brief: (§1)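 P. gingivalis biofilms were pre-grown for 48 h (24 h THB-HK culture diluted to OD660 0.07, 37 °C, anaerobic). They were then exposed to compound dilutions for 4 h at 37 °C under anaerobiosis. Viability was read by XTT reduction: fresh reagent of 12.5 parts XTT (1 mg/ml stock in PBS) to 1 part menadione (1 mM stock in acetone), 1 h at 37 °C, A490.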

Streptococcus mutans [4] = test: Antimicrobial activity against Streptococcus mutans ATCC 25175 assessed as effect on bacterial growth after 4 hrs by XTT assay relative to control; assay type: functional, organism-based
Porphyromonas gingivalis [5] = test: Antimicrobial activity against Porphyromonas gingivalis ATCC 33277 assessed as bacterial growth at 3.9 ug/ml after 4 hrs by XTT assay relative to control; assay type: functional
Method in brief: as §1

Porphyromonas gingivalis [6] = test: Antimicrobial activity against Porphyromonas gingivalis ATCC 33277 assessed as bacterial growth at 15.6 ug/ml after 4 hrs by XTT assay relative to control; assay type: functional; conditions: in the assay text read “after 48 hrs by absorbance at 660 nm” for “after 4 hrs by XTT assay”
Porphyromonas gingivalis [7] = test: Antimicrobial activity against Porphyromonas gingivalis ATCC 33277 assessed as bacterial growth at 62.5 ug/ml after 4 hrs by XTT assay relative to control; assay type: functional; conditions: in the assay text read “after 48 hrs by absorbance at 660 nm” for “after 4 hrs by XTT assay”
Porphyromonas gingivalis [8] = test: Antimicrobial activity against Porphyromonas gingivalis ATCC 33277 assessed as inhibition of biofilm formation at 31.3 ug/ml after 48 hrs; assay type: functional; set-up: scale not given: the % may be the effect or the level left
Method in brief: (§2)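 A 24 h P. gingivalis culture in THB-HK was diluted to OD660 0.07 and mixed 1:1 with serial compound dilutions in THB-HK; untreated wells served as controls. Plates were held 48 h at 37 °C anaerobically and growth was read at A660. Washed biofilms were stained with 0.04% crystal violet for 15 min, eluted with 95% ethanol and read at A550. Triplicates; mean ± SD of two independent experiments.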

Porphyromonas gingivalis [9] = test: Antimicrobial activity against Porphyromonas gingivalis ATCC 33277 assessed as bacterial growth at 125 ug/ml after 4 hrs by XTT assay relative to control; assay type: functional; conditions: in the assay text read “after 48 hrs by absorbance at 660 nm” for “after 4 hrs by XTT assay”
Streptococcus mutans [10] = test: Antimicrobial activity against Streptococcus mutans ATCC 25175 assessed as inhibition of biofilm formation at 3.9 ug/ml after 48 hrs; assay type: functional, organism-based
Porphyromonas gingivalis [11] = test: Antimicrobial activity against Porphyromonas gingivalis ATCC 33277 assessed as bacterial growth at 15.6 ug/ml after 48 hrs by absorbance at 660 nm relative to control
Porphyromonas gingivalis [12] = test: Antimicrobial activity against Porphyromonas gingivalis ATCC 33277 assessed as bacterial growth at 31.2 ug/ml after 48 hrs by absorbance at 660 nm relative to control
Porphyromonas gingivalis [13] = test: Antimicrobial activity against Porphyromonas gingivalis ATCC 33277 assessed as bacterial growth at 62.5 ug/ml after 48 hrs by absorbance at 660 nm relative to control
Streptococcus mutans [14] = test: Antimicrobial activity against Streptococcus mutans ATCC 25175 assessed as inhibition of biofilm formation after 48 hrs; assay type: functional; conditions: ATCC 25175, 48 h
Porphyromonas gingivalis [15] = test: Antimicrobial activity against Porphyromonas gingivalis ATCC 33277 assessed as inhibition of biofilm formation after 48 hrs; assay type: functional; conditions: ATCC 33277, 48 h
Method in brief: as §2

Compound `Oc1ccc(O)cc1` [HYDROQUINONE] has an Activity (Porphyromonas gingivalis [1]) of 14%, an Activity (Porphyromonas gingivalis [2]) of 17% and an Activity (Porphyromonas gingivalis [3]) of 27%. The Activity (Streptococcus mutans [4]) was “inactive”, the Activity (Porphyromonas gingivalis [5]) was 45% and the Activity (Porphyromonas gingivalis [6]) was 15%. It also gave an Activity (Porphyromonas gingivalis [7]) of 13%.

`COc1cc(/C=C/C(=O)O)ccc1OC/C=C(\C)CCC=C(C)C` was tested, and the Activity (Porphyromonas gingivalis [2]) was 15%, the Activity (Porphyromonas gingivalis [3]) was 68% and the Activity (Streptococcus mutans [4]) was “inactive”. It also gave an Activity (Porphyromonas gingivalis [8]) of 80%, an Activity (Porphyromonas gingivalis [5]) of 81% and an Activity (Porphyromonas gingivalis [9]) of 13%. The Activity (Streptococcus mutans [10]) was “Active”, the Activity (Porphyromonas gingivalis [7]) was 9% and the Activity (Porphyromonas gingivalis [11]) was 34%.

`O=C1C=C(O)C(=O)c2ccccc21` [LAWSONE] showed an Activity (Porphyromonas gingivalis [1]) of 49%, an Activity (Porphyromonas gingivalis [2]) of 86% and an Activity (Porphyromonas gingivalis [3]) of 100%. The Activity (Streptococcus mutans [4]) was “inactive”, the Activity (Porphyromonas gingivalis [5]) was 103% and the Activity (Porphyromonas gingivalis [6]) was 92%. For the same compound, the Activity (Porphyromonas gingivalis [7]) was 79%.

In the case of `COc1cc(/C=C/C(=O)OC2=CC(=O)c3ccccc3C2=O)ccc1OC/C=C(\C)CCC=C(C)C`, the Activity (Porphyromonas gingivalis [3]) is reported as 124%, the Activity (Streptococcus mutans [4]) is reported as “inactive” and the Activity (Porphyromonas gingivalis [5]) is reported as 110%. The Activity (Porphyromonas gingivalis [9]) was 17%, the Activity (Porphyromonas gingivalis [6]) was 105% and the Activity (Porphyromonas gingivalis [12]) was 34%. For the same compound, the Activity (Porphyromonas gingivalis [7]) was 16%.

`COc1cc(/C=C/C(=O)Oc2ccccc2OC)ccc1OC/C=C(\C)CCC=C(C)C` was tested, and the Activity (Porphyromonas gingivalis [2]) was 28%, the Activity (Porphyromonas gingivalis [3]) was 25% and the Activity (Streptococcus mutans [4]) was “inactive”. The Activity (Porphyromonas gingivalis [5]) was 61%, the Activity (Porphyromonas gingivalis [9]) was 32% and the Activity (Porphyromonas gingivalis [6]) was 22%. It also gave an Activity (Porphyromonas gingivalis [7]) of 25%.

Work on `COC(=O)c1ccc(OC(=O)/C=C/c2ccc(OC/C=C(\C)CCC=C(C)C)c(OC)c2)c(OC)c1` yielded an Activity (Porphyromonas gingivalis [1]) of 40%, an Activity (Porphyromonas gingivalis [2]) of 72% and an Activity (Porphyromonas gingivalis [3]) of 87%. For the same compound, the Activity (Streptococcus mutans [4]) was “inactive”, the Activity (Porphyromonas gingivalis [5]) was 98% and the Activity (Porphyromonas gingivalis [6]) was 76%. The Activity (Porphyromonas gingivalis [13]) was 49%.

`N=C(NCCCCCCNC(=N)NC(=N)Nc1ccc(Cl)cc1)NC(=N)Nc1ccc(Cl)cc1` [CHLORHEXIDINE] was tested, and the MIC (Streptococcus mutans [14]) was 3 µM (≈ 1.52 µg/mL) and the MIC (Porphyromonas gingivalis [15]) was 6 µM (≈ 3.03 µg/mL).
